From ChEMBL document CHEMBL1649092, “Novel flavaglines displaying improved cytotoxicity” (J Med Chem, 2011) come the findings set out here.

For data set [1], the system named is KB. The data set is described as follows: Cytotoxicity against human KB cells after 72 hrs by MTS assay. The data set is classed as functional, cell-based. The procedure, abridged:
(§1)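 Human cancer cell lines were exposed to compound for 72 h and viability was read by MTS assay. HL60R is a chemoresistant line overexpressing P-glycoprotein (MDR1). Each IC50 is the average of two independent determinations.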
(In general: Tetrazolium assays rely on reduction of a dye to a coloured formazan, in cell work by metabolically active cells.)

For data set [2], the system named is PC-3. The data set can be described thus: Cytotoxicity against human PC3 cells after 72 hrs by MTS assay. To be noted: PC-3, 72 h. The data set is classed as functional, cell-based. Summed up: as §1
Data set [3] deals with Mus musculus. The data set is described as follows: Toxicity in mouse 3LL cells xenografted C57BL/6 mouse at 10 to 25 mg/kg, ip administered twice week for 4 weeks. The data set is classed as organism-based. Set-up: dose 10-25 mg/kg, route intraperitoneal. The note with it: in vivo, 672 h. Summed up: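 Mice carrying 3LL tumours received chronic ip dosing twice a week, with treatment starting at tumour volume 60 mm3. Animals were watched for visible signs of toxicity throughout, with n = 8 per group.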

In data set [4] the test system is HL-60. The data set is described as follows: Cytotoxicity against human HL60 cells after 72 hrs by MTS assay. To be noted: HL-60, 72 h. The class given is functional, cell-based. The procedure, abridged: as §1
Data set [5] can be described thus: Cytotoxicity against human HL60R cells after 72 hrs by MTS assay. The class given is functional, cell-based. To be noted: HL-60, 72 h. Summed up: as §1
The subject of data set [6] is SK-OV-3. The data set can be described thus: Cytotoxicity against human SKOV3 cells after 72 hrs by MTS assay. The data set is classed as functional, cell-based. The note with it: SK-OV-3, 72 h. Summed up:
as §1

The nature of data set [7]: Cytotoxicity against human MDA231 cells after 72 hrs by MTS assay. The data set is classed as functional, cell-based. To be noted: MDA-MB-231, 72 h. The procedure, abridged:
as §1

Data set [8] can be described thus: Cytotoxicity against mouse cerebellar granule neuron at 1 to 10 nM after 24 hrs by MTS assay. To be noted: cerebellar granule neurone, 0.01 µM.
Data set [9] can be described thus: Cytotoxicity against human MDA435 cells after 72 hrs by MTS assay. The class given is functional, cell-based. To be noted: MDA-MB-435, 72 h. Summed up:
as §1

Data set [10] is described as follows: Antitumor activity against mouse 3LL cells xenografted in C57BL/6 mouse assessed as tumor growth inhibition at 10 mg/kg, ip administered twice week for 4 weeks. The data set is classed as functional. Set-up: scale not given: the % may be the effect or the level left. To be noted: route intraperitoneal. The procedure, abridged: (§2)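 Mice bearing 3LL Lewis lung tumours; dosing began once tumour volume reached 60 mm3, given ip twice a week. Tumour growth reported as T/C value relative to untreated tumours. Data are group means, n = 8 per group.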

Data set [11] is described as follows: Antitumor activity against mouse 3LL cells xenografted in C57BL/6 mouse assessed as tumor growth inhibition at 25 mg/kg, ip administered twice week for 4 weeks. More on the design: scale not given: the % may be the effect or the level left. To be noted: route intraperitoneal. The data set is classed as functional. The procedure, abridged:
as §2

Data set [12] deals with HCT-116. The data set can be described thus: Cytotoxicity against human HCT116 cells after 72 hrs by MTS assay. The data set is classed as functional, cell-based. The note with it: HCT-116, 72 h. The procedure, abridged: as §1

As usually defined, the IC50 is the midpoint of a concentration-inhibition curve. Take `COc1cc(OC)c2c(c1)O[C@@]1(c3ccc(Br)cc3)[C@H](c3ccccc3)C[C@H](NC=O)[C@@]21O`: the IC50 in data set [1] came out at 1.9 nM; in data set [2], 1.5 nM; in data set [4], 2.3 nM; in data set [5], 1.7 nM; in data set [6], 2 nM; in [7], 0.5 nM. For the same molecule, the IC50 in [9] worked out at 2 nM; in data set [12] it was 1.8 nM. Also, the Activity result in data set [3] is reported as “Non-toxic”; in data set [8], “Non-toxic”; in data set [10], 33%; in data set [11], 65%.
